Laboratory results from article PMC11178347 (Proteoglycan research, 2023).
Entries after “also recorded” stand apart in the source; their conditions may differ. Ends that are not written are not given here.

Legend:
collagen = details: ref unpublished studies; cited from earlier work
[1] = Peptide association with chondroitin sulfate; assay type: physicochemical; details: for Decrease in peptides associated per disaccharide / Percent Decrease in total peptide associated/GAG: with CS, before vs after 1 M NaCl and 8 M urea wash
Summary of the method: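 Chondroitin sulfate (10 mg/mL) reacted overnight at pH 4.5 with peptide (theoretical 16% disaccharide substitution) in 0.1 M MES/8 M urea/0.2 wt% NaCl, with EDC 0.5:1 per disaccharide or without EDC. Stopped at pH 8.5, tangential-flow filtered (10 kDa). Agitated 30 min in 1 M NaCl/8 M urea, spin-filtered (10 kDa) and water-exchanged three times. Peptide measured by A280 against standard curves, before and after wash.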

[2] = Circular dichroism secondary structure of GQLY variants; assay type: physicochemical; details: 1 mg/mL, pH 8.5 sodium borate buffer; for Antiparallel / Helix / Others / Parallel / Turn: CD far-UV 190-250 nm, BESTSEL; for Structure difference between variants by CD: SRR-hyd vs GSG-hyd
Summary of the method: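 Peptides at 1 mg/mL in pH 8.5 sodium borate buffer, quartz cell. Far-UV spectra 190–250 nm, baseline-corrected. Secondary-structure fractions fitted by least squares at each wavelength point, separating antiparallel β-sheet by twist angle and regular from distorted α-helix.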

[3] = SRR-hyd conjugation to GAG backbones; assay type: physicochemical; details: following salt washing
Summary of the method: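 Heparin, hyaluronic acid, chondroitin sulfate or dermatan sulfate (10 mg/mL) coupled to peptide with EDC (0.5:1 per disaccharide) in 0.1 M MES/8 M urea/0.2 wt% NaCl, pH 4.5, overnight. Quenched at pH 8.5, purified by tangential flow over a 10 kDa membrane, lyophilised. Peptide content from 280 nm absorbance using peptide standard curves, expressed per disaccharide (GAG mass divided by disaccharide mass).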

platelet binding = details: ref Biran & Pond, 2017; Linhardt et al., 2008; cited from earlier work
[4] = tested on: platelet adhesion to immobilized fibrillar collagen; experiment: Inhibition of platelet adhesion to immobilized fibrillar collagen under flow; assay type: cell-based; details: even at high concentrations; human whole blood, 1000 s−1
Summary of the method: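 Flow channels coated with fibrillar type I collagen (100 μg/mL, 1 h, room temperature) and PBS-washed. Channels pre-incubated 1 h with test compound, or with its heparin or peptide component alone, at increasing concentrations, then flushed. Citrated human whole blood, pooled and used within 3 h, stained with Calcein-AM 30 min at 37 °C. Conjugate added to blood, perfused at 1000 s−1. Adherent platelets imaged by fluorescence and normalised to untreated control.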

GQLYKSILY
Collagen binding (collagen): also binding to collagen

GQLYKSILYGSGSG-hydrazide
Decrease in peptides associated per disaccharide [1]: 1.1%
Percent Decrease in total peptide associated/GAG [1]: 15%
Antiparallel [2]: 25.6
Helix [2]: 6.2
Others [2]: 53.9
Parallel [2]: 0
Turn [2]: 14.3
Structure difference between variants by CD [2]: minimal difference in their structure

GQLYKSILYGSGSGSRR-NH2
Peptide association with CS, without EDC ([1]; absence of EDC, initial 10 kDa purification): equivalent
Decrease in peptides associated per disaccharide [1]: 5.7%

GQLYKSILYGSGSGSRR-hydrazide
Peptide association with CS, with EDC ([1]; after EDC reaction, initial 10 kDa purification): significantly more peptide association when using the SRR-hyd variant compared to the GSG-hyd variant; also recorded: more SRR-hyd associated with CS compared to the SRR-amide variant
Decrease in peptides associated per disaccharide [1]: 5.2%
Percent Decrease in total peptide associated/GAG [1]: 32%
Antiparallel [2]: 21.8
Helix [2]: 5.5
Others [2]: 59.2
Parallel [2]: 0
Turn [2]: 13.5
Structure difference between variants by CD [2]: minimal difference in their structure

chondroitin sulfate [CS]
GQLY (SRR-hyd) conjugation supported by the GAG backbone [3]: same intermediate level of GQLY conjugation

dermatan sulfate [DS]
GQLY (SRR-hyd) conjugation supported by the GAG backbone [3]: same intermediate level of GQLY conjugation

heparin
Platelet binding suppression (platelet binding): known to suppress platelet binding
GQLY (SRR-hyd) conjugation supported by the GAG backbone [3]: greatest GQLY conjugation
Platelet inhibition, in words [4]: no significant platelet inhibition

hyaluronic acid [HA]
GQLY (SRR-hyd) conjugation supported by the GAG backbone [3]: least
